Article PMC8092417 (Anti-cancer drugs, 2020)

Columns and labels:
[1] = tested on: HLA+CD44+CD24- cancer stem cells of TU-BcX-4IC-implanted mice; experiment: Flow cytometry for circulating cancer stem cells in peripheral blood; format: in vivo, SCID/Beige mice; settings: 25 mg/kg bid, vs DMSO vehicle
How it was run: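 Female SCID/Beige mice (n=5/group) carried TU-BcX-4IC tumor implants (3 × 3 mm) in the mammary fat pads and received i.p. test compound or DMSO vehicle twice daily for 15 days. Intracardiac blood was stored in EDTA […], RBC-lysed ([…] NH4Cl, pH 7.2–7.4), Fc-blocked, and stained with anti-human CD24, EpCAM and CD44. At least 5000 events were analyzed; n=4 mice/group; mean ± SEM.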

TU-BcX-4IC cells [2] = experiment: Crystal violet staining, cells remaining / viability dose-response; format: cell-based, human; settings: 1 μM, 72 hours
BT-549 cells = experiment: qRT-PCR of epithelial and mesenchymal genes; format: cell-based, human; settings: BT-549, 1 μM, 72 hours
How it was run: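 Cells were treated 72 h with test compound (1 μM) or DMSO. Total RNA was column-isolated and checked for quantity and quality by absorbance (260, 280 nm). Then 2 μg total RNA was reverse-transcribed and gene expression measured by qRT-PCR.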

TU-BcX-4IC M2 spheres = experiment: In vivo inoculation of pre-treated spheres, tumorigenesis and metastasis; set-up: species or system SCID/Beige mice; settings: 100,000 cells per injection
How it was run: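 TU-BcX-4IC M2 spheres were pre-exposed to test compound (1 μM) or DMSO for 72 h under low attachment. Spheres were dissociated to single cells with TrypLE, and only trypan blue-excluding viable cells were used. 100,000 cells/injection went bilaterally into the mammary fat pad of SCID/Beige mice (5/group). Tumours were measured biweekly by caliper, then resected. Mice were killed 20 days later, and lungs and livers were formalin-fixed, paraffin-embedded and H&E-stained for metastases.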

PLK1 = PLK1 (Homo sapiens, UniProt P53350); experiment: Kinase inhibition assay; format: biochemical; settings: 1 μM
[3] = tested on: PDX organoids (PDX-Os) created from TU-BcX-4IC; experiment: Live/dead fluorescence stain of patient-derived organoids; format: cell-based; settings: 1 μM, 72 hours, Calcein-AM/EthD-III
How it was run: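 Explants (2 × 2 mm) from passaged TU-BcX-4IC tumours were grown out for 7 days in 3D culture, giving mixed tumour and stromal cells. Organoids were moved to ultra-low-attachment spheroid wells and exposed to test compound or DMSO for 72 h. They were then stained with Calcein-AM (2 μM, live) and EthD-III (5 μM, dead) and imaged by confocal microscopy, 5 images per well.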

TU-BcX-2O0 tumors = experiment: qRT-PCR of ex vivo treated PDX tumor pieces; format: cell-based, human; settings: TU-BcX-2O0 tumor pieces, 1 μM, 72 hours
MDA-MB-231 M2 spheres = experiment: In vivo inoculation of pre-treated spheres, tumorigenesis and metastasis; set-up: species or system SCID/Beige mice; settings: MDA-MB-231 M2 spheres pre-treated 1 μM 72 hours; all cell concentrations
How it was run: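 M2 spheres were treated 72 h at 1 μM or with DMSO under low attachment, dissociated with TrypLE, and counted by Trypan Blue so that only viable cells were injected. Cells (1,000–200,000) went bilaterally into the mammary fat pads of SCID/Beige mice (N=5). Tumors were caliper-measured biweekly, then resected; mice were killed 20 days later. Lungs and livers were formalin-fixed, paraffin-embedded and H&E-stained, and metastases were quantified.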

TU-BcX-4IC cells [4] = experiment: Transwell migration assay; format: cell-based, human; settings: pretreated 1 μM 72 hours, 24 hours migration
How it was run: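 Cells were pretreated 72 h with test compound (1 μM) or DMSO, and viable cells were then seeded into transwell chambers for 24 h. Non-migrated cells were removed. Migrated cells were fixed, crystal violet-stained, imaged by brightfield and counted. Counts were normalized to DMSO per cell line; triplicate experiments.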

[5] = TU-BcX-4IC M2 spheres pre-treated 1 μM 72 hours

PLK1, sequence (P53350 whole entry): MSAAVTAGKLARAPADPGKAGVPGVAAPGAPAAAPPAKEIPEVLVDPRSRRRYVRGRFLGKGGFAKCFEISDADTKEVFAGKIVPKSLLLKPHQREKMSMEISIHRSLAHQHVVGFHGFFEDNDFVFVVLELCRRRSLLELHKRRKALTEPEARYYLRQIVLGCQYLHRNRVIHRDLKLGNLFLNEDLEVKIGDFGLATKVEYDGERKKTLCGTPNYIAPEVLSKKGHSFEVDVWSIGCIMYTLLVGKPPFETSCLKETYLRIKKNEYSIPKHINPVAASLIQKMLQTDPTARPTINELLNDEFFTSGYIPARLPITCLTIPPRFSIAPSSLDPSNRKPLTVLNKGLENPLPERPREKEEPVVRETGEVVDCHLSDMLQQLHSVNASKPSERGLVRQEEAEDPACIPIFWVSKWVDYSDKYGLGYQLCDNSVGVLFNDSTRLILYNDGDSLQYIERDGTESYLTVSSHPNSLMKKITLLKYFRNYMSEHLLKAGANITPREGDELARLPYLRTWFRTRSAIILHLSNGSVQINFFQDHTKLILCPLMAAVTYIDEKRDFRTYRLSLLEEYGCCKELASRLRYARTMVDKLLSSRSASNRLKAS

SMILES: C[C@@H](Oc1cc(-n2cnc3ccc(NC(=O)NC(C)(C)C)cc32)sc1C(N)=O)c1ccccc1Cl [GSK346294A]
- CSC populations in peripheral blood [1]: suppressed the CSC populations in the peripheral blood of mice implanted with TU-BcX-4IC tumors, although not significantly
- Number of cells remaining compared to DMSO controls (TU-BcX-4IC cells [2]): decreased the number of cells remaining
- CDH1 mRNA expression (BT-549 cells): significantly reduced CDH1 mRNA expression
- MMP9 mRNA expression (BT-549 cells): Neither GSK346294A nor GSK448459A affected MMP9 expression
- SNAI1 mRNA expression (BT-549 cells): no significant effects on SNAI1 expression
- cFOS mRNA expression (BT-549 cells): suppressive effects in all three TNBC cell lines, although not significantly
- Area of liver metastases (TU-BcX-4IC M2 spheres; [5]): did not suppress
- Area of lung metastasis (TU-BcX-4IC M2 spheres; [5]): suppressed area of lung metastasis
- Total number of lung lesions (TU-BcX-4IC M2 spheres; [5]): significantly suppresses total number of lesions
- Tumor formation of pre-treated spheres (TU-BcX-4IC M2 spheres; [5]): significantly suppressed tumor formation
- Number of liver metastases (TU-BcX-4IC M2 spheres; TU-BcX-4IC MS2 spheres pre-treated 1 μM 72 hours): did not suppress
- Activity against PLK1 (PLK1): strong activity
- Cytotoxicity to PDX organoids [3]: not cytotoxic
- MMP9 mRNA levels (TU-BcX-2O0 tumors): did not reduce MMP9 levels
- Reversal of mesenchymal phenotype on a transcript level (TU-BcX-2O0 tumors): did not reverse the mesenchymal phenotype
- Area and number of lung and liver metastases (MDA-MB-231 M2 spheres): consistently suppressed both overall area and number of metastases in all cell concentrations, although not significantly
- Transwell cell migration (TU-BcX-4IC cells [4]): most suppressive effects on cell migration
